Reference: ChEMBL document CHEMBL1158062, “Cyclopentenones, scaffolds for organic syntheses produced by the endophytic fungus mitosporic dothideomycete sp. LRUB20” (J Nat Prod, 2006)
Values after ≈ are worked out from the molar mass of the structure shown. Active and inactive are the calls of the source. No cut-off for these calls is given here.

Key:
Vero [1] = test: Cytotoxicity against african green monkey Vero cells at 50 ug/ml by SRB assay; assay type: cell-based; settings: chlorocebus sabaeus
BC [2] = test: Cytotoxicity against BC cells at 50 ug/ml by SRB assay; assay type: functional, cell-based
NCI-H187 [3] = test: Cytotoxicity against human NCI-H187 cells at 50 ug/ml by SRB assay; assay type: functional, cell-based
KB [4] = test: Cytotoxicity against human KB cells at 50 ug/ml by SRB assay; assay type: functional, cell-based
[5] = system: Mycobacterium tuberculosis; test: Antimycobacterial activity against Mycobacterium tuberculosis H37Ra by microplate alamar blue assay; assay type: functional
Outline: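 M. tuberculosis H37Ra grown in Middlebrook 7H9 broth and tested in a microplate Alamar Blue assay, with MIC as the read-out. Isoniazid and kanamycin sulfate were run as standard drugs.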

Vero [6] = test: Cytotoxicity against african green monkey Vero cells by SRB assay; assay type: cell-based; settings: chlorocebus sabaeus
Outline: (§1)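 Colorimetric cytotoxicity read-out following the Skehan method, run on Vero, KB, NCI-H187 and BC cell lines, with ellipticine included as the reference compound; result reported as IC50.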

KB [7] = test: Cytotoxicity against human KB cells by SRB assay; assay type: functional, cell-based; outline: as §1
NCI-H187 [8] = test: Cytotoxicity against human NCI-H187 cells by SRB assay; assay type: functional, cell-based; outline: as §1
BC [9] = test: Cytotoxicity against BC cells by SRB assay; assay type: functional, cell-based; outline: as §1

Row | Compound | Activity (Vero [1]) | Activity (BC [2]) | Activity (NCI-H187 [3]) | Activity (KB [4]) | MIC [5] [µg/mL] | IC50 (Vero [6]) [µg/mL] | Activity (KB [7]) | Activity (NCI-H187 [8]) | Activity (BC [9])
1 | COC(=O)c1cc(O)cc(OC)c1Oc1cc(C)cc(O)c1C(=O)O [ASTERRIC ACID] | Not Active | inactive | inactive | inactive | 200 (≈ 574 µM) | – | – | – | –
2 | CC1=C(CO)C(=O)CC1 | Not Active | inactive | inactive | inactive | 200 (≈ 1590 µM) | – | – | – | –
3 | C[C@@H]1CC/C(=N\Nc2ccc([N+](=O)[O-])cc2[N+](=O)[O-])[C@@H]1CO | – | – | – | – | 200 (≈ 649 µM) | 21.7 (≈ 70.4 µM) | inactive | inactive | inactive
4 | CC1=C(CO)/C(=N/Nc2ccc([N+](=O)[O-])cc2[N+](=O)[O-])CC1 | Not Active | inactive | inactive | inactive | – | – | – | – | –
